Test results from ChEMBL document CHEMBL3272036, “Reactions of 2-acyloxyisobutyryl halides with nucleosides. Synthesis and biological evaluation of some 3"-acyl and 3',5'-diacyl derivatives of 1-beta-D-arabinofuranosylcytosine” (J Med Chem, 1976).
Converted amounts (≈) assume the structure as drawn. The source made the active and inactive calls. The calls are words filed in the database; no cut-off is given here.

Columns and labels:
Vaccinia virus = test: Antiviral activity against Vaccinia virus IHD infected in African green monkey BGM cells assessed as plaque reduction measured on day 5 by disk diffusion assay; type: functional; settings: Orthopoxvirus vaccinia, 120 h, read-out: ED50 (the source's name)
L1210 [1] = test: Antitumor activity against mouse L1210 cells allografted in BDF1 mouse assessed as increase in life span at 200 mg/kg, ip administered as single dose relative to vehicle-treated control; type: functional; settings: route intraperitoneal
Method in brief: (§1)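 Single intraperitoneal injection given 24 h after the leukemic cells were introduced, at 100, 200, 500 or 1000 mg/kg. Read-out is % increase in life span (ILS), with the count of 30-day survivors per group recorded (group sizes 7–8 mice).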

L1210 [2] = test: Antitumor activity against mouse L1210 cells allografted in BDF1 mouse assessed as survival at 1000 mg/kg, ip administered as single dose measured on day 30 relative to vehicle-treated control; type: functional, organism-based; set-up: dose 1000 mg/kg
Method in brief: (§2)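 Leukemic L1210 cells were introduced into mice. Each compound was then given as a single intraperitoneal injection 24 h later. Activity is expressed as % increase in life span (ILS), with the count of 30-day survivors per group. Doses tested were 100, 200, 500 and 1000 mg/kg.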

L1210 [3] = test: Antitumor activity against mouse L1210 cells allografted in BDF1 mouse assessed as survival at 200 mg/kg, ip administered as single dose measured on day 30 relative to vehicle-treated control; type: functional, organism-based; set-up: dose 200 mg/kg; method in brief: as §2
L1210 [4] = test: Antitumor activity against mouse L1210 cells allografted in BDF1 mouse assessed as increase in life span at 500 mg/kg, ip administered as single dose relative to vehicle-treated control; type: functional; settings: route intraperitoneal; method in brief: as §1
Herpesviridae sp. = test: Antiviral activity against Herpes Simplex virus HF infected in African green monkey BGM cells assessed as plaque reduction measured on day 5 by disk diffusion assay; type: functional; settings: 120 h, read-out: ED50 (the source's name)
HeLa = test: Cytotoxicity against human HeLa cells after 48 hrs by Coulter counter analysis; type: functional; settings: read-out: ED50 (the source's name)
L1210 [5] = test: Antitumor activity against mouse L1210 cells allografted in BDF1 mouse assessed as survival at 100 mg/kg, ip administered as single dose measured on day 30 relative to vehicle-treated control; type: functional, organism-based; set-up: dose 100 mg/kg; method in brief: as §2
L1210 [6] = test: Antitumor activity against mouse L1210 cells allografted in BDF1 mouse assessed as increase in life span at 100 mg/kg, ip administered as single dose relative to vehicle-treated control; type: functional; settings: route intraperitoneal; method in brief: as §1
L1210 [7] = test: Antitumor activity against mouse L1210 cells allografted in BDF1 mouse assessed as increase in life span at 1000 mg/kg, ip administered as single dose relative to vehicle-treated control; type: functional; settings: route intraperitoneal; method in brief: as §1
L1210 [8] = test: Antitumor activity against mouse L1210 cells allografted in BDF1 mouse assessed as survival at 500 mg/kg, ip administered as single dose measured on day 30 relative to vehicle-treated control; type: functional, organism-based; set-up: dose 500 mg/kg; method in brief: as §2
L1210 [9] = test: Antitumor activity against mouse L1210 cells allografted in ip dosed mouse administered as single dose relative to vehicle-treated control; type: functional; method in brief: as §2
L1210 [10] = test: Chemotherapeutic index, ratio of ILSmax for antitumor activity against mouse L1210 cells allografted in BDF1 mouse to ILS30 for antitumor activity against mouse L1210 cells allografted in BDF1 mouse; type: functional
Method in brief: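 Dose-response curves were determined in L1210-bearing mice, each receiving a single ip injection 24 h after leukemic cell introduction. Chemotherapeutic index = the dose producing maximum % ILS divided by the dose giving 30% ILS.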

Compound: CCCCCCCCCCCCCCCCCCCC(=O)O[C@H]1[C@H](O)[C@H](n2ccc(N)nc2=O)O[C@@H]1CO
- EC50 (Vaccinia virus): > 30000 nM
- ILS at 200 mg/kg (L1210 [1]): 164%
- Activity (L1210 [2]): Active
- Activity (L1210 [3]): inactive
- ILS at 500 mg/kg (L1210 [4]): > 274%
- EC50 (Herpesviridae sp.): > 30000 nM
- EC50 (HeLa): 0.1 µg/mL (≈ 0.186 µM)
- Activity (L1210 [5]): inactive
- ILS at 100 mg/kg (L1210 [6]): 91%
- ILS at 1000 mg/kg (L1210 [7]): > 295%

Compound: Nc1ccn([C@@H]2O[C@H](CO)[C@@H](O)[C@@H]2O)c(=O)n1 [CYTARABINE]
- EC50 (Vaccinia virus): 70 nM
- ILS at 200 mg/kg (L1210 [1]): 7%
- Activity (L1210 [2]): inactive
- Activity (L1210 [3]): inactive
- ILS at 500 mg/kg (L1210 [4]): 16%
- EC50 (Herpesviridae sp.): 160 nM
- EC50 (HeLa): 0.05 µg/mL (≈ 0.206 µM)
- Activity (L1210 [5]): inactive
- ILS at 100 mg/kg (L1210 [6]): 8%
- Activity (L1210 [8]): inactive
- ILS at 1000 mg/kg (L1210 [7]): 34%

Compound: CCCC(=O)O[C@H]1[C@H](O)[C@H](n2ccc(N)nc2=O)O[C@@H]1CO
- EC50 (Vaccinia virus): 1200 nM
- ILS at 200 mg/kg (L1210 [1]): 13%
- Activity (L1210 [3]): inactive
- ILS at 500 mg/kg (L1210 [4]): 22%
- EC50 (Herpesviridae sp.): 2800 nM
- EC50 (HeLa): 0.11 µg/mL (≈ 0.351 µM)
- Activity (L1210 [8]): inactive

Compound: CCCCCCCCCCCCCCCCCCCCCC(=O)O[C@H]1[C@H](O)[C@H](n2ccc(N)nc2=O)O[C@@H]1CO
- EC50 (Vaccinia virus): > 30000 nM
- ILS at 200 mg/kg (L1210 [1]): > 215%
- Activity (L1210 [2]): Active
- EC50 (Herpesviridae sp.): > 30000 nM
- EC50 (HeLa): 1.1 µg/mL (≈ 1.94 µM)
- ILS30 (L1210 [9]): 2 mg/kg
- ILSmax (L1210 [9]): 2000 mg/kg
- ILS at 100 mg/kg (L1210 [6]): > 200%
- Ratio (L1210 [10]): 1000
- ILS at 1000 mg/kg (L1210 [7]): > 240%

Compound: CCCCCCCCCC(=O)O[C@H]1[C@H](O)[C@H](n2ccc(N)nc2=O)O[C@@H]1CO
- EC50 (Vaccinia virus): 100 nM
- ILS at 200 mg/kg (L1210 [1]): > 224%
- Activity (L1210 [2]): inactive
- ILS at 500 mg/kg (L1210 [4]): > 161%
- EC50 (Herpesviridae sp.): 340 nM
- EC50 (HeLa): 0.09 µg/mL (≈ 0.226 µM)
- ILS30 (L1210 [9]): 5 mg/kg
- ILSmax (L1210 [9]): 150 mg/kg
- ILS at 100 mg/kg (L1210 [6]): > 241%
- Ratio (L1210 [10]): 30
- ILS at 1000 mg/kg (L1210 [7]): -23%

Compound: CCCCCCCC(=O)O[C@H]1[C@H](O)[C@H](n2ccc(N)nc2=O)O[C@@H]1CO
- EC50 (Vaccinia virus): 110 nM
- ILS at 200 mg/kg (L1210 [1]): 48%
- Activity (L1210 [2]): inactive
- Activity (L1210 [3]): inactive
- ILS at 500 mg/kg (L1210 [4]): 37%
- EC50 (Herpesviridae sp.): 640 nM
- EC50 (HeLa): 0.1 µg/mL (≈ 0.271 µM)
- Activity (L1210 [5]): inactive
- ILS at 100 mg/kg (L1210 [6]): 34%
- Activity (L1210 [8]): inactive
- ILS at 1000 mg/kg (L1210 [7]): 11%

Compound: CCCCCCCCCCCCCC(=O)O[C@H]1[C@H](O)[C@H](n2ccc(N)nc2=O)O[C@@H]1CO
- EC50 (Vaccinia virus): 180 nM
- ILS at 200 mg/kg (L1210 [1]): > 284%
- Activity (L1210 [2]): inactive
- Activity (L1210 [3]): Active
- ILS at 500 mg/kg (L1210 [4]): -21%
- EC50 (Herpesviridae sp.): 640 nM
- EC50 (HeLa): 0.08 µg/mL (≈ 0.176 µM)
- ILS at 100 mg/kg (L1210 [6]): > 266%
- Activity (L1210 [8]): inactive
- ILS at 1000 mg/kg (L1210 [7]): -23%

Compound: CC(=O)O[C@H]1[C@H](O)[C@H](n2ccc(N)nc2=O)O[C@@H]1CO
- EC50 (Vaccinia virus): 580 nM
- ILS at 200 mg/kg (L1210 [1]): 19%
- Activity (L1210 [3]): inactive
- ILS at 500 mg/kg (L1210 [4]): 20%
- EC50 (Herpesviridae sp.): 1450 nM
- EC50 (HeLa): 0.14 µg/mL (≈ 0.491 µM)
- Activity (L1210 [5]): inactive
- ILS at 100 mg/kg (L1210 [6]): 14%
- Activity (L1210 [8]): inactive

Compound: CCCCCCCC/C=C\CCCCCCCCCCCC(=O)O[C@H]1[C@H](O)[C@H](n2ccc(N)nc2=O)O[C@@H]1CO
- EC50 (Vaccinia virus): 17500 nM
- ILS at 200 mg/kg (L1210 [1]): > 280%
- Activity (L1210 [2]): inactive
- Activity (L1210 [3]): Active
- ILS at 500 mg/kg (L1210 [4]): -34%
- EC50 (Herpesviridae sp.): > 30000 nM
- EC50 (HeLa): 0.16 µg/mL (≈ 0.284 µM)
- Activity (L1210 [5]): Active
- ILS at 100 mg/kg (L1210 [6]): > 280%
- Activity (L1210 [8]): inactive

Compound: CCCCCCCCCC(=O)OC[C@H]1O[C@@H](n2ccc(N)nc2=O)[C@@H](O)[C@@H]1O
- EC50 (Vaccinia virus): 180 nM
- ILS at 200 mg/kg (L1210 [1]): > 114%
- ILS at 500 mg/kg (L1210 [4]): > 122%
- EC50 (Herpesviridae sp.): 860 nM
- EC50 (HeLa): 0.1 µg/mL (≈ 0.252 µM)
- Activity (L1210 [5]): inactive
- ILS30 (L1210 [9]): 20 mg/kg
- ILSmax (L1210 [9]): 500 mg/kg
- ILS at 100 mg/kg (L1210 [6]): 59%
- Ratio (L1210 [10]): 25
- ILS at 1000 mg/kg (L1210 [7]): -45%

Compound: CCCCCCCCCCC(=O)OC[C@H]1O[C@@H](n2ccc(N)nc2=O)[C@@H](O)[C@@H]1OC(=O)CCCCCCCCCC
- EC50 (Vaccinia virus): 300 nM
- ILS at 200 mg/kg (L1210 [1]): > 300%
- Activity (L1210 [3]): inactive
- ILS at 500 mg/kg (L1210 [4]): 117%
- EC50 (Herpesviridae sp.): 780 nM
- EC50 (HeLa): 0.4 µg/mL (≈ 0.69 µM)
- ILS at 100 mg/kg (L1210 [6]): > 280%
- Activity (L1210 [8]): Active

Compound: CCCCCCCCCCCCCCCC(=O)OC[C@H]1O[C@@H](n2ccc(N)nc2=O)[C@@H](O)[C@@H]1O
- EC50 (Vaccinia virus): 300 nM
- ILS at 200 mg/kg (L1210 [1]): > 224%
- ILS at 500 mg/kg (L1210 [4]): -40%
- EC50 (Herpesviridae sp.): 1140 nM
- EC50 (HeLa): 0.08 µg/mL (≈ 0.166 µM)
- Activity (L1210 [5]): Active
- ILS30 (L1210 [9]): 2 mg/kg
- ILSmax (L1210 [9]): 150 mg/kg
- ILS at 100 mg/kg (L1210 [6]): > 257%
- Ratio (L1210 [10]): 75
- Activity (L1210 [8]): inactive

Compound: CCCCCCCCCCCCCCCCCCCCCC(=O)OC[C@H]1O[C@@H](n2ccc(N)nc2=O)[C@@H](O)[C@@H]1O
- EC50 (Vaccinia virus): 450 nM
- ILS at 200 mg/kg (L1210 [1]): > 295%
- Activity (L1210 [2]): inactive
- Activity (L1210 [3]): Active
- ILS at 500 mg/kg (L1210 [4]): > 295%
- EC50 (Herpesviridae sp.): 12000 nM
- EC50 (HeLa): 0.04 µg/mL (≈ 0.0707 µM)
- ILS30 (L1210 [9]): 1 mg/kg
- ILSmax (L1210 [9]): 500 mg/kg
- ILS at 100 mg/kg (L1210 [6]): > 228%
- Ratio (L1210 [10]): 500
- Activity (L1210 [8]): Active
- ILS at 1000 mg/kg (L1210 [7]): 45%
